In ChEMBL document CHEMBL1121917, “Structure--activity relationships in a broad-spectrum anthelmintic series. Acid chloride phenylhydrazones. 1. Aryl substitutions and chloride variations” (1981):

Columns and labels:
Mus musculus [1] = species on record: Mus musculus; experiment: Percent clearance of Nematospiroides dubius from mouse after oral treatment of 0.12 mg/mouse/day; assay type: functional
In short: (§1)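 Mice naturally carrying Syphacia obvelata were experimentally infected with Nematospiroides dubius and Hymenolepis nana, then grouped after a 2-week prepatency. Finely ground compound was suspended in aqueous 0.10% carboxymethylcellulose, 0.04% polysorbate 80 and 0.0042% polyparaben, and 0.1 mL was given orally by cannula once daily for 4 days to five mice. Necropsy followed 2 days later, scoring presence or absence of each parasite. Control clearance was subtracted from the treated clearance.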

Mus musculus [2] = species on record: Mus musculus; experiment: Percent clearance of Hymenolepis nana from mouse after oral treatment of 0.12 mg/mouse/day; assay type: functional; in short: as §1

Compound: Cc1cccc(/C(Cl)=N/Nc2ccccc2)c1
- Parasite_Clearance (Mus musculus [1]): 0%
- Parasite_Clearance (Mus musculus [2]): 0%
